For data set [1], the system named is LC3B. Description: LC3B immunostaining autophagy assay, average of four cell lines. The data set is classed as cell-based. Conditions: for EC50: 16 h, read-out: autophagy EC50.
For data set [2], the system named is LC3B. Description: LC3B immunostaining autophagy assay in Vero E6 cells. The format is cell-based, monkey. Particulars: Vero E6, about 16 h; for LC3B spot accumulation: 50 to 0.02 μM. The essentials:
(§1)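 Cells were seeded overnight to 60% confluence and dosed at 8 points, 1:3 from 50 μM to 0.02 μM. They were fixed in ice-cold methanol for 10 min at −30 °C, blocked, and stained with rabbit anti-LC3B for 2 h at RT, AlexaFluor-647 anti-rabbit for 1 h, and Hoechst. Six fields per well were imaged. Spot count was normalized to DMSO (0%) and a reference (100%). Points with viability below 20% were excluded.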

The test system of data set [3] is Vero E6 cells. Description: Cell. The format is cell-based, monkey.
Data set [4] concerns acidic organelles. Description: LysoTracker Deep Red staining in Vero E6 cells. The data set is classed as cell-based, monkey.
Data set [5] has as its system Vero E6 cells. Conditions: for cytotoxicity (reduction of cell viability): at 30.0 μM; for CC50: read-out: CPE CC50, uninfected Vero E6, 72 h; for cell toxicity in the CPE counter assay: Vero E6, up to 30.0 μM.
The conditions of data set [6]: cited from earlier work; for T1/2: 85 (chloroquine).
The nature of data set [7]: in vitro. Particulars: human.
Data set [8] deals with Vero E6 cells. Conditions: drug-repurposing screen in Vero E6 cells; cited from earlier work.
The subject of data set [9] is SARS-CoV-2. Particulars: Vero E6, OpenData Portal screening data, Figure S14; cited from earlier work.
The subject of data set [10] is Vero E6 cells. Particulars: Vero E6, OpenData Portal screening data, Figure S14; cited from earlier work.
Data set [11] concerns SARS-CoV-2. Description: microbe, parasite or virus in culture. The data set is classed as cell-based, SARS CoV-2 (USA_WA1/2020). Conditions: Severe acute respiratory syndrome coronavirus 2, Vero C1008, 72 h, read-out: CPE EC50, Vero E6, 72 h; table: mean ± confidence interval.
Data set [12] has as its system LC3B. Description: LC3B immunostaining autophagy assay in Huh-7.5 cells. The data set is classed as cell-based, human. The essentials:
as §1

Data set [13] has as its system SARS-CoV-2 spike pseudotyped particle (PP). Description: microbe, parasite or virus in culture. The format is cell-based. Particulars: Severe acute respiratory syndrome coronavirus 2, HEK-293T, 48 h, read-out: PP EC50.
Data set [14] has as its system SARS-CoV-2. Conditions: similar CPE assay with SARS-CoV-2 in Vero E6 cells; cited from earlier work.
Data set [15] relates to SARS-CoV-2. The format is cell-based. Conditions: EpiAirway, positive control.
Data set [16] has as its system human bronchial epithelial cells. Particulars: LDH release, 24 and 96 h. For orientation: Release of lactate dehydrogenase indicates damage to the cell membrane.
For data set [17] the following is noted: cited from earlier work.

Where two headings read alike, the source gives them in different places. A value given as a limit tells only on which side of the number the result lay.

For the compound `CN(C)CCCN1c2ccccc2CCc2ccc(Cl)cc21` [clomipramine], the “LC3B increase across the cell lines” value in [1] (Vero E6, HeLa, HEK293T, Huh-7.5) is on record as “effective in increasing LC3B in all cell lines except for Vero E6”. Besides, in data set [2] (normalized to DMSO (0%) and CQ (100%)), the “increase of LC3B spot count” value is on record as 40%. Moreover, in [3] (Vero E6, at 50 μM), the “cytotoxicity on the basis of nuclei counts” value was “not cytotoxic”. In addition, in [4], the “LysoTracker staining” value was “dramatic elevations in LysoTracker relative spot intensity”. Further, the “cytotoxicity (reduction of cell viability)” value in data set [5] (Vero E6) is reported as “less than 20%”. Further, the CC50 was greater than 30 µM in [5], 18.6 ± 0.29 µM in [7] and greater than 30 µM in data set [8]. Besides, in data set [6], the “Vd” value was “high Vd”.

Regarding `CO/C1=C\C(C)=C\[C@@H](C)[C@@H](O)[C@@H](C)C/C(C)=C/C=C/[C@H](OC)[C@@H]([C@@H](C)[C@@H](O)[C@H](C)[C@@]2(O)C[C@@H](O)[C@H](C)[C@@H](C(C)C)O2)OC1=O` [Bafilomycin A1], the “SARS-CoV-2 CPE inhibition” value in data set [9] is given as “able to block SARS-CoV-2 CPE at nontoxic nanomolar concentrations”. The “cytotoxicity” value in data set [10] is “highly cytotoxic”.

What is called EC50 is the midpoint of the concentration-response curve. Consider `OC(c1cc(C(F)(F)F)nc2c(C(F)(F)F)cccc12)C1CCCCN1` (centres unmarked) [mefloquine], for which the EC50 in data set [11] is 3.85 ± 0.24 µM; in [12] (Homo sapiens, Huh7.5, read-out: autophagy EC50) it was 7.3 µM; in [13], 8.84 ± 0.64 µM; in data set [14], 7.11 µM. For the same compound, the “LC3B spot accumulation” value in [2] was “ineffective at inducing LC3B spot accumulation”. In addition, in data set [3] (Vero E6, at 50 μM), the “cytotoxicity on the basis of nuclei counts” value is “completely toxic”. The “toxicity in the LysoTracker assay” value in data set [3] (Vero E6, highest concentration (50 μM)) is recorded as “toxic at the highest concentration”. Besides, the “LC3B spot counts” value in data set [12] (Huh-7.5) was “increased LC3B spot counts even at low concentrations”. In data set [4], the “LysoTracker staining” value is recorded as “dramatic elevations in LysoTracker relative spot intensity”. The compound also had a cytotoxicity in data set [5] (at 15.0 to 30.0 μM, Vero E6) of 100%. The CC50 in data set [7] was 5.4 ± 0.01 µM; in [8], greater than 18.5 µM.

Take `CCC(CC)COC(=O)[C@H](C)N[P@](=O)(OC[C@H]1O[C@@](C#N)(c2ccc3c(N)ncnn23)[C@H](O)[C@@H]1O)Oc1ccccc1` [remdesivir]: in data set [11], the EC50 stood at 7.04 µM. Moreover, in data set [15], the “reduction of viral titers” value was “highly effective in reducing viral titers”. In data set [5], the “cell toxicity in the CPE counter assay” value is on record as “no apparent cytotoxicity”. In addition, in data set [16], the “cytotoxicity in EpiAirway” value is recorded as “without any cytotoxicity”.

For `CC(C)(O)CNc1ncc(-c2ccnc(Nc3ccnc(Cl)c3)n2)c(CC2CC2)n1` [VPS34-IN-1], in [9], the “SARS-CoV-2 CPE inhibition” value is listed as “potently inhibited the SARS-CoV-2 CPE at concentrations that were not cytotoxic”. Further, in [10], the “cytotoxicity” value is on record as “cytotoxicity was observed at higher concentrations”.

Regarding `CCN(CC)CCNc1ccc(CO)c2sc3ccccc3c(=O)c12` [hycanthone], the figures for the EC50 in data set [11], in data set [1] and in [13] were 5.79 ± 0.26 µM, 7.35 ± 4.7 µM and 1.88 ± 0.08 µM, respectively. Further, the “LC3B spot accumulation” value in data set [2] is “maximal spot counts”. Also, the cells killed entry in data set [3] (Vero E6, at 50 μM) was “approximately 60%”. In addition, in data set [5] (Vero E6), the “cytotoxicity (reduction of cell viability)” value is recorded as roughly 100%. In addition, the “absorption” value in data set [17] (monkey) is reported as “well-absorbed in monkey”. Also, in [17] (species not given, human data lacking), the T1/2 was 0.12 to 0.21 days. Also, in data set [7], the CC50 came out at 11.7 ± 0.49 µM.

Turning to `CCN(CCO)CCCC(C)Nc1ccnc2cc(Cl)ccc12` (centres unmarked) [hydroxychloroquine], the EC50 in data set [11] was 4.47 µM; in data set [1] it was 6.55 ± 6.67 µM; in data set [13] it was 2.19 ± 0.07 µM; in data set [14] it was 9.21 µM. Further, the “cell toxicity in the CPE counter assay” value in [5] is given as “no associated cell toxicity”. For the same compound, the CC50 was greater than 30 µM in data set [5] and 16.7 ± 20.3 µM in data set [7]. The T1/2 in [6] (86 (hydroxychloroquine)) is roughly 40 days. In data set [6] (ref 82 (clomipramine), 86 (hydroxychloroquine)), the “absorption” value was “rapid and complete absorption”.

As to `CCN(CC)CCCC(C)Nc1ccnc2cc(Cl)ccc12` (centres unmarked) [chloroquine], the EC50 is 2.01 µM in data set [11], 3.29 ± 1.86 µM in data set [1], 1.37 ± 0.1 µM in [13] and 42 µM in data set [14]. Moreover, the “cell toxicity in the CPE counter assay” value in data set [5] is given as “no associated cell toxicity”. Further, the values for the CC50 in [5] and in data set [7] were greater than 30 µM and 12 ± 0.51 µM, respectively. For the same compound, in data set [6] (86 (hydroxychloroquine)), the T1/2 was 30 to 60 days. In addition, the plasma bound in data set [6] is reported as 50–70%.

These data come from PMC7771250 (ACS Infectious Diseases, 2020).
